Our source for the folding enthalpy and Tm values is the array DNA melting data of Ke et al. (doi:10.1101/2024.01.08.574731).

A short description of data set [1]: folding enthalpy; higher = less favourable; fluorescence melt of hairpins on a sequencing array, two-state fit. The settings on record: sodium 0.088 M. Put shortly:
(§1)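 Melting temperature and folding enthalpy were derived from bootstrapped two-state fits. The fitted temperatures were raised by 9.35 °C to agree with UV melts, and four replicates were combined by inverse variance. The underlying data were Cy3 fluorescence images of library hairpins, with annealed Cy3 and quencher oligos, on a sequenced MiSeq flow cell in 50 mM Na-HEPES pH 8.0, 25 mM NaCl, taken in 2.5 °C steps up to 60 °C, normalised to pre-quench Cy3 and to control constructs.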

Data set [2] is described as follows: melting temperature; fluorescence melt of hairpins on a sequencing array, two-state fit, raised by 9.35 °C to match UV melts. The settings on record: sodium 0.088 M. Put shortly: as §1

Consider GATCCTTGCCAGGATC ((((((....)))))), for which the folding enthalpy in data set [1] is -31 kcal/mol. In data set [2], the Tm was 51.5 °C.
In the same order, the values of GATCCTTGCGAGGATC ((((((....)))))) are -49.1 kcal/mol and 54.8 °C.
Turning to GATCCTTTAAGGATC ((((((...)))))), in data set [1], the folding enthalpy was -33.1 kcal/mol. The Tm in data set [2] was 55.6 °C.
On to GATCCTTTCAAGGATC ((((((....)))))), for which the folding enthalpy in data set [1] is -33.3 kcal/mol. Also, the Tm in data set [2] turned out to be 57.7 °C.
In the same order, the values of GATCCTTTCAGGATC ((((((...)))))) are -41.3 kcal/mol and 57.4 °C.
The matching figures for GATCCTTTTAAGGATC ((((((....)))))): -36.6 kcal/mol and 57.9 °C.
The matching figures for GATCGAAAAACGATC ((...........)): -20.3 kcal/mol and 39.2 °C.
On to GATCGAAAAGTCGATC ((((((....)))))), for which the folding enthalpy in data set [1] is -28.5 kcal/mol. The Tm in data set [2] worked out at 45.9 °C.
In the same order, the values of GATCGAACAATCGATC ((((((....)))))) are -31.3 kcal/mol and 47.4 °C.
The matching figures for GATCGAACGTTCGATC ((((((....)))))): -49.3 kcal/mol and 56.7 °C.
On to GATCGAAGCTCGATC ((((((...)))))), for which the folding enthalpy in data set [1] was -36 kcal/mol. Besides, the Tm in data set [2] is 49.9 °C.
The matching figures for GATCGAAGCTTCGATC ((((((....)))))): -49.6 kcal/mol and 56.5 °C.
In the same order, the values of GATCGAAGGATCGATC ((((((....)))))) are -22.9 kcal/mol and 51.4 °C.
In the case of GATCGAAGGCTCGATC ((((((....)))))), the folding enthalpy in data set [1] was -31 kcal/mol. Further, the Tm in data set [2] was determined as 50.1 °C.
The matching figures for GATCGAAGTATCGATC ((((((....)))))): -31.7 kcal/mol and 50.9 °C.
In the case of GATCGAATATTCGATC ((((((....)))))), in data set [1], the folding enthalpy was -44.5 kcal/mol. Moreover, the Tm in data set [2] turned out to be 53.3 °C.
In the same order, the values of GATCGAATTATCGATC ((((((....)))))) are -38.2 kcal/mol and 50.7 °C.
The matching figures for GATCGAATTCTCGATC ((((((....)))))): -43.3 kcal/mol and 51.4 °C.
For GATCGACAAGTCGATC ((((((....)))))), the folding enthalpy in data set [1] was -44.7 kcal/mol. The Tm in data set [2] was determined as 58.9 °C.
Regarding GATCGACAATCGATC ((((((...)))))), in data set [1], the folding enthalpy is -29.4 kcal/mol. In addition, the Tm in data set [2] was 46.6 °C.
The matching figures for GATCGACACTCGATC ((((((...)))))): -30.9 kcal/mol and 49.9 °C.
In the same order, the values of GATCGACAGCTCGATC ((((((....)))))) are -41.2 kcal/mol and 49.4 °C.
In the same order, the values of GATCGACCCCTCGATC ((((((....)))))) are -47.5 kcal/mol and 51.7 °C.
Turning to GATCGACGGTTCGATC ((((((....)))))), the folding enthalpy in data set [1] is -39.6 kcal/mol. Further, the Tm in data set [2] came to 50.7 °C.
The matching figures for GATCGACTAATCGATC ((((((....)))))): -30.3 kcal/mol and 49.9 °C.
In the same order, the values of GATCGACTATCGATC ((((((...)))))) are -35.2 kcal/mol and 49.3 °C.
In the same order, the values of GATCGACTGGTCGATC ((((((....)))))) are -37.5 kcal/mol and 62.7 °C.
Regarding GATCGAGAAGTCGATC ((((((....)))))), in data set [1], the folding enthalpy is -31.1 kcal/mol. Moreover, in data set [2], the Tm amounted to 55.4 °C.
In the same order, the values of GATCGAGATATCGATC ((((((....)))))) are -38.2 kcal/mol and 58.7 °C.
The matching figures for GATCGAGCAGTCGATC ((((((....)))))): -39.7 kcal/mol and 54.3 °C.
In the same order, the values of GATCGAGCGGTCGATC ((((((....)))))) are -45.7 kcal/mol and 53 °C.
With GATCGAGCTTCGATC ((((((...)))))), the folding enthalpy in data set [1] was -33.8 kcal/mol. The Tm in data set [2] worked out at 51.3 °C.
In the same order, the values of GATCGAGGAGTCGATC ((((((....)))))) are -40.2 kcal/mol and 53.7 °C.
The matching figures for GATCGAGGCATCGATC ((((((....)))))): -41.8 kcal/mol and 58.5 °C.
As for GATCGAGTAGTCGATC ((((((....)))))), in data set [1], the folding enthalpy is -34.3 kcal/mol. Further, in data set [2], the Tm stood at 55.9 °C.
The matching figures for GATCGAGTCCTCGATC ((((((....)))))): -45.8 kcal/mol and 56.2 °C.
The matching figures for GATCGAGTGTCGATC ((((((...)))))): -37.6 kcal/mol and 49.8 °C.
With GATCGAGTGTTCGATC ((((((....)))))), the folding enthalpy in data set [1] was -34.8 kcal/mol. The Tm in data set [2] turned out to be 51.9 °C.
In the same order, the values of GATCGATAACTCGATC ((((((....)))))) are -36.3 kcal/mol and 49.3 °C.
In the same order, the values of GATCGATATTCGATC ((((((...)))))) are -30.3 kcal/mol and 52.6 °C.
The matching figures for GATCGATCCGTCGATC ((((((....)))))): -44.8 kcal/mol and 53.6 °C.
Turning to GATCGATCGGTCGATC ((((((....)))))), the folding enthalpy in data set [1] was -41.6 kcal/mol. For the same sequence, the Tm in data set [2] is 52 °C.
In the same order, the values of GATCGATCTGTCGATC ((((((....)))))) are -45.2 kcal/mol and 53.1 °C.
In the same order, the values of GATCGATCTTTCGATC ((((((....)))))) are -48.8 kcal/mol and 53.1 °C.
The matching figures for GATCGATGACTCGATC ((((((....)))))): -30.5 kcal/mol and 49.5 °C.
Consider GATCGATGATCGATC ((((((...)))))), for which the folding enthalpy in data set [1] is -22.2 kcal/mol. Besides, the Tm in data set [2] was 50.7 °C.
As for GATCGATGTGTCGATC ((((((....)))))), the folding enthalpy in data set [1] is -40.2 kcal/mol. The Tm in data set [2] was 57.9 °C.
In the same order, the values of GATCGCAATAGCGATC ((((((....)))))) are -26 kcal/mol and 68.4 °C.
Turning to GATCGCAATGCGATC ((((((...)))))), the folding enthalpy in data set [1] was -33 kcal/mol. Further, the Tm in data set [2] is 68.5 °C.
In the same order, the values of GATCGCAATTGCGATC ((((((....)))))) are -31.1 kcal/mol and 67.8 °C.
As for GATCGCACCCGCGATC ((((((....)))))), in data set [1], the folding enthalpy is -38.9 kcal/mol. Moreover, in data set [2], the Tm was found to be 67.6 °C.
The matching figures for GATCGCACGAGCGATC ((((((....)))))): -31.7 kcal/mol and 68.4 °C.
For the sequence GATCGCACGTGCGATC ((((((....)))))), the folding enthalpy in data set [1] was -40.4 kcal/mol. Besides, the Tm in data set [2] was found to be 68.8 °C.
Turning to GATCGCAGCGGCGATC ((((((....)))))), the folding enthalpy in data set [1] was -28.8 kcal/mol. Further, in data set [2], the Tm came out at 68.4 °C.
The matching figures for GATCGCAGCTGCGATC ((((((....)))))): -41 kcal/mol and 69.3 °C.
In the same order, the values of GATCGCCAAGCGATC ((((((...)))))) are -29.8 kcal/mol and 67.5 °C.
The matching figures for GATCGCCAATGCGATC ((((((....)))))): -38.1 kcal/mol and 65.3 °C.
Turning to GATCGCCCAAGCGATC ((((((....)))))), the folding enthalpy in data set [1] was -23 kcal/mol. The Tm in data set [2] was found to be 66.7 °C.
The matching figures for GATCGCCCGAAAGGGATC (((..(((....)))))): -14.6 kcal/mol and 34.5 °C.
The matching figures for GATCGCCCTAGCGATC ((((((....)))))): -34.4 kcal/mol and 69.1 °C.
The matching figures for GATCGCCGCTGCGATC ((((((....)))))): -38.5 kcal/mol and 66.9 °C.
Consider GATCGCGAAAGCGACATC ((((((....)))..))), for which the folding enthalpy in data set [1] was -8.3 kcal/mol. For the same sequence, the Tm in data set [2] came out at 32.1 °C.
The matching figures for GATCGCGAAAGCGGGATC ((((((....)))..))): -14.1 kcal/mol and 45.5 °C.
In the same order, the values of GATCGCGAAAGCGGTATC ((((((....)))..))) are -10.9 kcal/mol and 39 °C.
In the same order, the values of GATCGCGAAAGCGTATC ((((((....))).))) are -15.5 kcal/mol and 51.8 °C.
Take GATCGCGAAAGCGTTATC ((((((....)))..))): the folding enthalpy in data set [1] is -15 kcal/mol. Further, the Tm in data set [2] is 28.1 °C.
With GATCGCGCCTGCGATC ((((((....)))))), the folding enthalpy in data set [1] is -26.7 kcal/mol. Further, the Tm in data set [2] amounted to 69.3 °C.
The matching figures for GATCGCGCGGCGATC ((((((...)))))): -34.6 kcal/mol and 68.5 °C.
As to GATCGCGCGGGCGATC ((((((....)))))), in data set [1], the folding enthalpy was -32.9 kcal/mol. In addition, in data set [2], the Tm came to 67.2 °C.
For the sequence GATCGCGCGTGCGATC ((((((....)))))), in data set [1], the folding enthalpy is -26.4 kcal/mol. Besides, the Tm in data set [2] was found to be 67.9 °C.
The matching figures for GATCGCGGAAACACGATC (((((.(....).))))): -30.7 kcal/mol and 48.6 °C.
The matching figures for GATCGCGGAAACGTGGTC ((.(.((....)).).)): -26.7 kcal/mol and 43.6 °C.
The matching figures for GATCGCGGGGGCGATC ((((((....)))))): -27.7 kcal/mol and 69.3 °C.
In the case of GATCGCTAATGCGATC ((((((....)))))), the folding enthalpy in data set [1] was -31.4 kcal/mol. In addition, the Tm in data set [2] was 67.1 °C.
The matching figures for GATCGCTCGAGCGATC ((((((....)))))): -42.1 kcal/mol and 67.6 °C.
The matching figures for GATCGCTGCCGCGATC ((((((....)))))): -32.8 kcal/mol and 67.3 °C.
